Measurements from ChEMBL document CHEMBL4811225 (J Med Chem, 2021).
Where a SMILES comes first, the peptide text is derived from it. Bridges are numbered along the chain shown (N, C = ends).

Legend:
[1] = target: Neuronal acetylcholine receptor; alpha9/alpha10 (Homo sapiens, UniProt Q9GZZ6+Q9UGM1); test: Inhibition of human alpha9alpha10 nAChR expressed in Xenopus laevis oocytes assessed as inhibition of acetylcholine-induced current response by two-electrode voltage-clamp method; format: cell-based, Oocyte
In short: (§1)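 Two-electrode voltage clamp of stage IV–V oocytes 1–5 days after equal-ratio cRNA injection; ACh 100 μM (β2-containing subtypes, α9α10), 1 s every 60 s in frog saline. Peptide perfused up to 1 μM, responses normalized to mean of three control responses; above 1 μM, 5 min static bath. IC50 with 95% CI; n = oocytes.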

[2] = target: Nicotinic acetylcholine receptor alpha6/alpha3/beta4 (Rattus norvegicus) (UniProt P04757+P12392+P43143); details: Oocyte
[3] = species: Homo sapiens; test: Selectivity ratio of IC50 for human alpha7 nAChR to IC50 for human alpha6/alpha3beta4 nAChR
In short: (§2)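 Ratio of each subtype's IC50, from TEVC inhibition of ACh-evoked currents in X. laevis oocytes, to the IC50 at the same species' α6/α3β4 nAChR; IC50 values with 95% CI, n = number of oocytes.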

[4] = target: Neuronal acetylcholine receptor subunit alpha-6/alpha-3 (Homo sapiens) (UniProt P32297+Q15825); test: Inhibition of human alpha6beta4 nAChR expressed in Xenopus laevis oocytes assessed as recovery of acethylcholine-evoked currents at 10 uM treated for 10 mins followed by compound washout by two-electrode voltage-clamp method relative to control; format: cell-based; design: scale not given: the % may be the effect or the level left; details: Oocyte
[5] = species: Rattus norvegicus; test: Selectivity ratio of IC50 for rat alpha9alpha10 nAChR to IC50 for rat alpha6/alpha3beta4 nAChR; in short: as §2
[6] = target: Neuronal acetylcholine receptor; alpha2/beta4 (Rattus norvegicus, UniProt P12389+P12392); test: Inhibition of rat alpha2beta4 nAChR expressed in Xenopus laevis oocytes assessed as inhibition of acetylcholine-induced current response by two-electrode voltage-clamp method; format: cell-based, Oocyte
In short: (§3)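 TEVC on stage IV–V oocytes 1–5 days after equal-ratio cRNA injection (α2β4, α3β4, α4β4, α7). ACh 300 μM, 1 s pulses at 60 s intervals under frog saline perfusion. Peptide perfused to 1 μM, normalized to average of three control responses; higher concentrations by 5 min static bath. IC50 with 95% CI, n oocytes.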

[7] = target: Neuronal acetylcholine receptor subunit alpha-7 (Homo sapiens, UniProt P36544); test: Inhibition of human alpha7 nAChR expressed in Xenopus laevis oocytes assessed as inhibition of acetylcholine-induced current response by two-electrode voltage-clamp method; format: cell-based, Oocyte; in short: as §3
[8] = target: Neuronal acetylcholine receptor; alpha2/beta2 (Rattus norvegicus, UniProt P12389+P12390); test: Inhibition of rat alpha2beta2 nAChR expressed in Xenopus laevis oocytes assessed as inhibition of acetylcholine-induced current response by two-electrode voltage-clamp method; format: cell-based, Oocyte; in short: as §1
[9] = target: Neuronal acetylcholine receptor subunit alpha-7 (Rattus norvegicus) (UniProt Q05941); test: Inhibition of rat alpha7 nAChR expressed in Xenopus laevis oocytes assessed as inhibition of acetylcholine-induced current response at 10 uM by two-electrode voltage-clamp method relative to control; format: cell-based; details: Oocyte
In short: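 Stage IV–V X. laevis oocytes expressing equal-ratio cRNAs of α2β4, α3β4, α4β4 or α7 subunits; TEVC 1–5 days after injection. ACh 300 μM, 1 s at 60 s intervals. 10 μM peptide as 5 min static bath, normalized to ACh response after 5 min bath of control saline; mean ± SD, n = 4.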

[10] = target: Nicotinic acetylcholine receptor alpha6/alpha3/beta2/beta3 (Rattus norvegicus, UniProt P04757+P12390+P12391+P43143); format: cell-based, Oocyte
[11] = species: Rattus norvegicus; test: Selectivity ratio of IC50 for rat alpha3beta4 nAChR to IC50 for rat alpha6/alpha3beta4 nAChR; in short: as §2
[12] = target: Nicotinic acetylcholine receptor alpha-1/beta-1/delta/epsilon (Homo sapiens, UniProt P02708+P11230+Q04844+Q07001); test: Inhibition of human alpha1beta1deltaepsilon nAChR expressed in Xenopus laevis oocytes assessed as inhibition of acetylcholine-induced current response by two-electrode voltage-clamp method; format: cell-based, Oocyte
In short: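 Stage IV–V X. laevis oocytes nucleus-injected with equal ratios of human α1, β1, δ, ε cDNAs; TEVC 1–5 days after injection. ACh 100 μM, 1 s every 60 s.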

[13] = target: Neuronal acetylcholine receptor; alpha3/beta4 (Rattus norvegicus, UniProt P04757+P12392); format: cell-based, Oocyte
[14] = species: Homo sapiens; test: Selectivity ratio of IC50 for human alpha3beta4 nAChR to IC50 for human alpha6/alpha3beta4 nAChR; in short: as §2
[15] = target: Neuronal acetylcholine receptor; alpha4/beta2 (Rattus norvegicus) (UniProt P09483+P12390); test: Inhibition of rat alpha4beta2 nAChR expressed in Xenopus laevis oocytes assessed as inhibition of acetylcholine-induced current response at 10 uM by two-electrode voltage-clamp method relative to control; format: cell-based; details: Oocyte
In short: (§4)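 Oocytes (stage IV–V) injected with equal-ratio cRNAs of cloned subunits; TEVC 1–5 days post-injection. ACh 100 μM for β2-containing and α9α10 subtypes, 1 s pulses every 60 s. Peptide 10 μM in 5 min static bath; response normalized to ACh response after 5 min control-saline bath; mean ± SD, n = 4.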

[16] = species: Homo sapiens; test: Selectivity ratio of IC50 for human alpha1beta1deltaepsilon nAChR to IC50 for human alpha6/alpha3beta4 nAChR; in short: as §2
[17] = target: T1, Neuronal acetylcholine receptor; alpha4/beta2 (Homo sapiens, UniProt P17787+P43681); test: Inhibition of human alpha4beta2 nAChR expressed in Xenopus laevis oocytes assessed as inhibition of acetylcholine-induced current response by two-electrode voltage-clamp method; format: cell-based, Oocyte; in short: as §1
[18] = species: Homo sapiens; test: Selectivity ratio of IC50 for human alpha4beta2 nAChR to IC50 for human alpha6/alpha3beta4 nAChR; in short: as §2
[19] = Inhibition of human alpha4beta4 nAChR expressed in Xenopus laevis oocytes assessed as inhibition of acetylcholine-induced current response by two-electrode voltage-clamp method; format: cell-based; details: Oocyte; in short: as §3
[20] = species: Rattus norvegicus; test: Selectivity ratio of IC50 for rat alpha2beta2 nAChR to IC50 for rat alpha6/alpha3beta4 nAChR; in short: as §2
[21] = species: Rattus norvegicus; test: Selectivity ratio of IC50 for rat alpha4beta2 nAChR to IC50 for rat alpha6/alpha3beta4 nAChR; in short: as §2
[22] = target: T1, Neuronal acetylcholine receptor; alpha4/beta2; test: Inhibition of human alpha4beta2 nAChR expressed in Xenopus laevis oocytes assessed as inhibition of acetylcholine-induced current response at 10 uM by two-electrode voltage-clamp method relative to control; format: cell-based; details: Oocyte; in short: as §4
[23] = target: Neuronal acetylcholine receptor; alpha9/alpha10 (Homo sapiens) (UniProt Q9UGM1+Q9GZZ6); test: Inhibition of human alpha9alpha10 nAChR expressed in Xenopus laevis oocytes assessed as inhibition of acetylcholine-induced current response at 10 uM by two-electrode voltage-clamp method relative to control; format: cell-based; details: Oocyte; in short: as §4

T1 sequence (P17787 whole entry): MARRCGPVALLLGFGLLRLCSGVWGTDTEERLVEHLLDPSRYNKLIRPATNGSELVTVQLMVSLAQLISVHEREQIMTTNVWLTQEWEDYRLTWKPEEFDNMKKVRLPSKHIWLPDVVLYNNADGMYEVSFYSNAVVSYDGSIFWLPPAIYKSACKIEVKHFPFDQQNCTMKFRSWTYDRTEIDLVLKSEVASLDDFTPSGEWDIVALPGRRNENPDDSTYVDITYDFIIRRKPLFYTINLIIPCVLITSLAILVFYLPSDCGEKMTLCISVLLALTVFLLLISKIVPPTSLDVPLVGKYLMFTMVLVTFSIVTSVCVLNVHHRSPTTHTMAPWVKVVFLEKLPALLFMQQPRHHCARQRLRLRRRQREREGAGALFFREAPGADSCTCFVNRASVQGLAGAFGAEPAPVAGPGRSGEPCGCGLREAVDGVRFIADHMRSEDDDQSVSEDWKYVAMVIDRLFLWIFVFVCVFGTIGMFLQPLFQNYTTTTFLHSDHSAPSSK
T1 sequence (P43681 whole entry): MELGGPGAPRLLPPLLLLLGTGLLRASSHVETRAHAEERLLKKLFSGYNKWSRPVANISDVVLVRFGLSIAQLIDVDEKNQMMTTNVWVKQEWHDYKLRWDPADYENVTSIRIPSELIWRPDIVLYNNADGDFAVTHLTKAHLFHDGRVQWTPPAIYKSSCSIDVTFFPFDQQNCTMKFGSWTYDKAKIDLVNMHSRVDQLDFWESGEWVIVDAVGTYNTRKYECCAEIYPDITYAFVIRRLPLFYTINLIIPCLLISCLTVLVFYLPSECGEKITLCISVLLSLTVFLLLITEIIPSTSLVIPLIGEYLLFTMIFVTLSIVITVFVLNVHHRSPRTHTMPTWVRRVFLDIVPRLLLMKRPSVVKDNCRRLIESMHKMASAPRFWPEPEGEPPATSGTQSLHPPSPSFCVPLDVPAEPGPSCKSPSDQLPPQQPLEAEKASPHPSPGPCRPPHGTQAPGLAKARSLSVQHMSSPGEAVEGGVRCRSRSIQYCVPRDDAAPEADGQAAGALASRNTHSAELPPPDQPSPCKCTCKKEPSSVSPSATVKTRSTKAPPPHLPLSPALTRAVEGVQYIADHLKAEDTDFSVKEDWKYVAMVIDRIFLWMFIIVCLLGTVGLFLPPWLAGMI
Sequence of Neuronal acetylcholine receptor; alpha2/beta4 (P12389 whole entry, the tested form may be a part): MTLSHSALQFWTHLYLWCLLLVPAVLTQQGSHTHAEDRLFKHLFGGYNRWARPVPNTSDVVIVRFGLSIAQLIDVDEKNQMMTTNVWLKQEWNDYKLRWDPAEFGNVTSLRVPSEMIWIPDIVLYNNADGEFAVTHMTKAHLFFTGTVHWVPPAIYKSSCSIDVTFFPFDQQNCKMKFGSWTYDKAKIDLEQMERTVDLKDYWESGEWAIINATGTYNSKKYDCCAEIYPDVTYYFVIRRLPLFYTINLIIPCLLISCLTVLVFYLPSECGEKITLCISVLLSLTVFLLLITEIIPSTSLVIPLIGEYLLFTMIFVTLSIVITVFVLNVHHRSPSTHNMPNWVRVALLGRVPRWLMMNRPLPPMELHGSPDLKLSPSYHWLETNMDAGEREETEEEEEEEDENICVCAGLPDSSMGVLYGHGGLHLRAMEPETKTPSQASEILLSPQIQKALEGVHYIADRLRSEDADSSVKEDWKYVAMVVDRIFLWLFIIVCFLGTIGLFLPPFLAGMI
Sequence of Neuronal acetylcholine receptor; alpha2/beta4 (P12392 whole entry, the tested form may be a part): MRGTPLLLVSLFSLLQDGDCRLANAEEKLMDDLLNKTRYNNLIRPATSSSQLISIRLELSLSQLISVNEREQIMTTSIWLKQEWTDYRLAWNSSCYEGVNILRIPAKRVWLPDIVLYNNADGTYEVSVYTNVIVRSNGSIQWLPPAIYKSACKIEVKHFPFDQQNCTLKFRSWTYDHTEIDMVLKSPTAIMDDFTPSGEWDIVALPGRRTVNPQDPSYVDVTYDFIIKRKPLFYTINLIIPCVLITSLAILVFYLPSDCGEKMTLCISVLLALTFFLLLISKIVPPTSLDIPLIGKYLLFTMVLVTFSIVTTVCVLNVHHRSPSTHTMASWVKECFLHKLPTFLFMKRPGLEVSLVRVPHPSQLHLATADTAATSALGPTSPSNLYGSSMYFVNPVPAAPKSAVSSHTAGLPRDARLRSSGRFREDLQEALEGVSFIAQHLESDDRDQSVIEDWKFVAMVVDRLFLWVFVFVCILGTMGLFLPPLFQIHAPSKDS
Sequence of Neuronal acetylcholine receptor; alpha2/beta2 (P12389 whole entry): as the sequence (P12389 whole entry, the tested form may be a part) above
Sequence of Neuronal acetylcholine receptor; alpha2/beta2 (P12390 whole entry): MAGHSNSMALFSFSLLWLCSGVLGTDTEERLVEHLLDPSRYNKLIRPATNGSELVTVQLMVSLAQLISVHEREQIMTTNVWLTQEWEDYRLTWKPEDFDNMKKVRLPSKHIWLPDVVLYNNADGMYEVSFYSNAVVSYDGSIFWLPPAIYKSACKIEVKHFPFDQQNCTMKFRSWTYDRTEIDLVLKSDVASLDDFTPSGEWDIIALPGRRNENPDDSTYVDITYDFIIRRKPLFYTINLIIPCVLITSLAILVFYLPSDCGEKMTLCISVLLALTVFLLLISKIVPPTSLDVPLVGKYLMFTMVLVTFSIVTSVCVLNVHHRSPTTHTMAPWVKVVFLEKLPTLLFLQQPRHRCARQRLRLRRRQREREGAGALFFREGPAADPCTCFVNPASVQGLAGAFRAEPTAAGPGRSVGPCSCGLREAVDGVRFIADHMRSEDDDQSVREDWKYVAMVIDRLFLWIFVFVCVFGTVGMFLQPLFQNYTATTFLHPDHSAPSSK
Sequence of Neuronal acetylcholine receptor subunit alpha-7 (Rattus norvegicus) (Q05941 whole entry): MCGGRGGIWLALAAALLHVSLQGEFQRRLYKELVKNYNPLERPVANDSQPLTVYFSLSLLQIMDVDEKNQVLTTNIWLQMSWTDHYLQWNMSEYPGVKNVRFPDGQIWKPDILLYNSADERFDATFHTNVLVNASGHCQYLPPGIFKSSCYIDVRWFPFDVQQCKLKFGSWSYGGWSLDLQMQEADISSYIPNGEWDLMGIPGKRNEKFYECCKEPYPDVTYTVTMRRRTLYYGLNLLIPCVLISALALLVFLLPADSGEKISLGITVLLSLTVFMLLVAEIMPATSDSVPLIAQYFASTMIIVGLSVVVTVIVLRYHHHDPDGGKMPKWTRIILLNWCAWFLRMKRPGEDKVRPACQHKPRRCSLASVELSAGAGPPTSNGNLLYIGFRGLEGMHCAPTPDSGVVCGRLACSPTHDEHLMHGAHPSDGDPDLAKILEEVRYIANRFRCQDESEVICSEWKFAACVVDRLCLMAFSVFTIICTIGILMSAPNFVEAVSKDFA
Sequence of Neuronal acetylcholine receptor; alpha3/beta4 (P04757 whole entry): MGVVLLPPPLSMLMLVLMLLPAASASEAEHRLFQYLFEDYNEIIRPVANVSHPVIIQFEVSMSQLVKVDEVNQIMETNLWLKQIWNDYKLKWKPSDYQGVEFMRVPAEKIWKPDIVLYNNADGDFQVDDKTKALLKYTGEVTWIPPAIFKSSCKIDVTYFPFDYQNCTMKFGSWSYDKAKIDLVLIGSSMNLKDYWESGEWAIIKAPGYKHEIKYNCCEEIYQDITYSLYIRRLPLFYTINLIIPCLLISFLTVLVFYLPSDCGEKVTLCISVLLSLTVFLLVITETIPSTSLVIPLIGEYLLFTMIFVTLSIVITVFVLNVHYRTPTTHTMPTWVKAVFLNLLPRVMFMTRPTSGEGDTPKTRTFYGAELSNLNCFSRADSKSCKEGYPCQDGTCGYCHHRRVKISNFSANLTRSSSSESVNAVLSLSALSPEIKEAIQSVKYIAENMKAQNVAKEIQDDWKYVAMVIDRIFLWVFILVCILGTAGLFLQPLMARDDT
Sequence of Neuronal acetylcholine receptor; alpha3/beta4 (P12392 whole entry): as the sequence (P12392 whole entry, the tested form may be a part) above

SMILES: CC[C@H](C)[C@@H]1NC(=O)[C@H](CCC(=O)O)NC(=O)[C@@H]2CCCN2C(=O)[C@H](Cc2cnc[nH]2)NC(=O)[C@H](CC(N)=O)NC(=O)[C@H](C(C)C)NC(=O)[C@H](CC(N)=O)NC(=O)[C@@H]2CSSC[C@H](NC(=O)CN)C(=O)N[C@@H](CSSC[C@@H](C(N)=O)NC1=O)C(=O)N[C@@H](CO)C(=O)N[C@@H](Cc1cnc[nH]1)C(=O)N1CCC[C@H]1C(=O)N[C@@H](C(C)C)C(=O)N2 (H-GCCSHPVCNVNHPEIC-NH2; disulfide 2-8, 3-16)
- IC50 [1]: > 10 µM
- deltalogIC50 [2]: -2.4
- Ratio IC50 [3]: > 50000
- Activity [4]: 2%
- Ratio IC50 [5]: > 20000
- IC50 [6]: > 10 µM
- IC50 [7]: > 10 µM
- IC50 [8]: > 10 µM
- inhibition [9]: 82%
- IC50 [10]: 0.111 µM
- Ratio IC50 [11]: 489
- IC50 [12]: > 10 µM
- IC50 [13]: 0.23 µM
- Ratio IC50 [14]: 895
- inhibition [15]: 81%
- Ratio IC50 [16]: > 50000
- IC50 [17]: > 10 µM
- Ratio IC50 [18]: > 10000
- IC50 [19]: 4.01 µM
- Ratio IC50 [20]: > 20000
- Ratio IC50 [21]: > 20000
- inhibition [22]: 91%
- inhibition [23]: 76%
